Results of several laboratories.
Each line is one published result; the experiments were not run side by side.
Target: Serine/threonine-protein kinase BRSK2 (BRSK2, Homo sapiens, UniProt Q8IWQ3)
Sequence (Q8IWQ3 1-736, as in one of the studies): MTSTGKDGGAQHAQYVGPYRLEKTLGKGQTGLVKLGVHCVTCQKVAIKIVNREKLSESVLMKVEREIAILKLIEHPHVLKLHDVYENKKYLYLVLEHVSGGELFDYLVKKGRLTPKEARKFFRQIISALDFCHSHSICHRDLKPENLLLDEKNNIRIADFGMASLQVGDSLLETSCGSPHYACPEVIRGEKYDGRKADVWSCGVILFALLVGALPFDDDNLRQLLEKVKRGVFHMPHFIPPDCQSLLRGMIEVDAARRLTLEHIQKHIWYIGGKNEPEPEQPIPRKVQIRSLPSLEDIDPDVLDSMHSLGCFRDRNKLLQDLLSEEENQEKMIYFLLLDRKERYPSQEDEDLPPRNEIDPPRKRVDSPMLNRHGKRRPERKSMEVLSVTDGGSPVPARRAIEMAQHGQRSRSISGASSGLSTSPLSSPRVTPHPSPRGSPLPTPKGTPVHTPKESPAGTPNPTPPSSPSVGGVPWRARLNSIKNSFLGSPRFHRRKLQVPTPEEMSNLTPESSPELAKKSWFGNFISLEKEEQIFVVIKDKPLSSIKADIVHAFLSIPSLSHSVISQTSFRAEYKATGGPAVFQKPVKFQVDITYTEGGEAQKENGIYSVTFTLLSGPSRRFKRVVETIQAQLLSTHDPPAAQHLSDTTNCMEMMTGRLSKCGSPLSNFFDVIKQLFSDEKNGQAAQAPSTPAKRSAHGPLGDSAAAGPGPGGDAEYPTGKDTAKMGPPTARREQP

SMILES | assay | setting | remaining binding [%]
FC(F)(F)Oc1cccc(-c2cnc3ccc(-c4ccncc4)nn23)c1 | cell-free assay, competition with immobilised ligand | 5 µM | 80
O=C(Nc1c[nH]nc1C(=O)NC1CCNCC1)c1cc(F)cc(F)c1 | binding, competition with immobilised ligand | 1 µM | 100
O=C(c1ccc(Nc2nccc(-c3cc4ccccc4s3)n2)cc1)N1CCC(N2CCCC2)CC1 | binding, competition with immobilised ligand | 1 µM | 91
CN(C)c1nccc(-c2cnc3ncccn23)n1 | binding | 1 µM | 100
C=CC(=O)N1CCC(C(=O)NCC(=O)N2CCN(c3nc(-c4cnc(N)nc4C(F)F)nc(N4CCOCC4)n3)CC2)CC1 | binding, competition with immobilised ligand | 1 µM | 100
O=C(c1ccc(Nc2ncc(Cl)c(-c3cc4ccccc4s3)n2)cc1)N1CCC(N2CCCC2)CC1 | binding, competition with immobilised ligand | 1 µM | 53
COc1cnc(Nc2cccc(S(N)(=O)=O)c2)nc1N1CCN(c2ccccc2)CC1 | binding, competition with immobilised ligand | 1 µM | 100
C[C@H](c1ccnc(Nc2nc3ccc(-c4cc(N(C)C)ncn4)cc3[nH]2)c1)N1CCN(C(=O)CC(F)(F)F)CC1 | cell-free assay, competition with immobilised ligand | 0.1 µM | 100
CNC(=O)[C@@H]1CC[C@@H](n2c(-c3ccc4cnccc4c3)nc3ccc(C(=O)NCc4cccc(C(N)=O)c4)cc32)C1 | binding, competition with immobilised ligand | 1 µM | 93
CN(C)c1ncnc(-c2ccc3nc(Nc4cc(CN5CCN(C(=O)CC(F)(F)F)CC5)ccn4)[nH]c3c2)c1Cl | cell-free assay, competition with immobilised ligand | 1 µM | 100
c1cncc(-c2cccc(Nc3nccc(NC4CCCCC4)n3)c2)c1 | binding, competition with immobilised ligand | 10 µM | 99
N[C@H]1CCN(c2nccc(-c3cnn4ncccc34)n2)C1 | binding | 1 µM | 100
O=C(NCCCN1CCOCC1)c1ccc(Nc2nccc(-c3cc4ccccc4s3)n2)cc1 | binding, competition with immobilised ligand | 1 µM | 77
NS(=O)(=O)c1cc(NC(=O)Cc2ccccc2)ccc1Oc1cccc(Cl)c1 | cell-free assay, competition with immobilised ligand | 1 µM | 91
CN(C)c1nccc(-c2cnn3ncccc23)n1 | binding | 1 µM | 84
O=C(O)[C@@H]1[C@@H](Cn2nnc3ccccc3c2=O)CC[C@H]1C(=O)c1ccc(OCCC2CCOCC2)cc1 | cell-free assay, competition with immobilised ligand | 1 µM | 100
C[C@H]1CCN(c2nccc(-c3cnn4ncccc34)n2)C1 | binding | 1 µM | 96
C[C@H](c1ccc(F)cc1)N(Cc1cccc(C(=O)O)c1)C(=O)c1cnc2ccccc2c1 | cell-free assay, competition with immobilised ligand | 1 µM | 100
CC1CCCN1c1nccc(-c2cnn3ncccc23)n1 (stereo not drawn) | binding | 1 µM | 100
COc1ccc2cc(OCC3(C(=O)O)CN(C(=O)c4ccc(F)cc4)C3)ccc2c1 | cell-free assay, competition with immobilised ligand | 1 µM | 100
c1cnn2ncc(-c3ccnc(N4CCC45COC5)n3)c2c1 | binding | 1 µM | 84
